{"data": "Experimental data gathered from unrelated publications", "target": "TGF-beta receptor type-2 (TGFBR2, Homo sapiens, UniProt P37173)", "note": "Lines come from different studies, so protocols differ."}
{"Structure (SMILES)": "N[C@H]1CCN(c2nccc(-c3cnn4ncccc34)n2)C1", "read-out": "binding", "concentration": "1 µM", "remaining binding [%]": 86}
{"Structure (SMILES)": "FC(F)(F)Oc1cccc(-c2cnc3ccc(-c4ccncc4)nn23)c1", "read-out": "cell-free assay", "technique": "competition with immobilised ligand", "concentration": "5 µM", "remaining binding [%]": 66}
{"Structure (SMILES)": "C[C@@H](c1ccc(-n2cnc3c(N)ncnc32)cc1)N1CCc2nn(C)c(Cc3ccccc3)c2C1=O", "read-out": "binding", "technique": "competition with immobilised ligand", "concentration": "0.1 µM", "remaining binding [%]": 84}
{"Structure (SMILES)": "CCN1CCN(Cc2ccc(C(=O)Nc3ccc(C)c(Oc4ccc5c(c4)CC(=O)N5)c3)cc2C(F)(F)F)CC1", "read-out": "binding", "technique": "competition with immobilised ligand", "concentration": "1 µM", "remaining binding [%]": 100}
{"Structure (SMILES)": "O=C(N[C@H]1CCCCC/C=C\\C2C[C@@]2(C(=O)O)NC(=O)[C@@H]2C[C@@H](Oc3ccncc3)CN2C1=O)OC1CCCC1 (stereo partly drawn)", "read-out": "cell-free assay", "technique": "competition with immobilised ligand", "concentration": "1 µM", "remaining binding [%]": 85}
{"Structure (SMILES)": "Cc1cnc(Nc2ccc(C(=O)N3CCC(N4CCCC4)CC3)cc2)nc1-c1cc2ccccc2s1", "read-out": "binding", "technique": "competition with immobilised ligand", "concentration": "1 µM", "remaining binding [%]": 61}
{"Structure (SMILES)": "COc1cnc(Nc2cccc(S(N)(=O)=O)c2)nc1N1CCN(c2ccccc2)CC1", "read-out": "binding", "technique": "competition with immobilised ligand", "concentration": "1 µM", "remaining binding [%]": 100}
{"Structure (SMILES)": "COc1cc(-c2cn(C3CCc4c(F)cccc4N(CC(F)(F)F)C3=O)nn2)ccc1-n1cnc(C)c1 (stereo not drawn)", "read-out": "cell-free assay", "technique": "competition with immobilised ligand", "concentration": "1 µM", "remaining binding [%]": 100}
{"Structure (SMILES)": "F[C@@H]1CCN(c2nccc(-c3cnn4ncccc34)n2)C1", "read-out": "binding", "concentration": "1 µM", "remaining binding [%]": 100}
{"Structure (SMILES)": "O=C(NCCCN1CCOCC1)c1ccc(Nc2ncc(Cl)c(-c3ccc(Cl)s3)n2)cc1", "read-out": "binding", "technique": "competition with immobilised ligand", "concentration": "1 µM", "remaining binding [%]": 100}
{"Structure (SMILES)": "CN(C)c1nccc(-c2cnc3ncccn23)n1", "read-out": "binding", "concentration": "1 µM", "remaining binding [%]": 76}
{"Structure (SMILES)": "O=C(c1ccc(Nc2ncc(Cl)c(-c3cc4ccccc4s3)n2)cc1)N1CCC(N2CCCC2)CC1", "read-out": "binding", "technique": "competition with immobilised ligand", "concentration": "1 µM", "remaining binding [%]": 84}
{"Structure (SMILES)": "c1cncc(-c2cccc(Nc3nccc(NC4CCCCC4)n3)c2)c1", "read-out": "binding", "technique": "competition with immobilised ligand", "concentration": "10 µM", "remaining binding [%]": 30}
{"Structure (SMILES)": "CC1=C(C#N)C(c2ccc3c(c2)c(NC(=O)c2ccccc2C)nn3C)C(C#N)=C(C)N1", "read-out": "cell-free assay", "technique": "competition with immobilised ligand", "concentration": "1 µM", "remaining binding [%]": 99}
{"Structure (SMILES)": "C[C@H]1CCN(c2nccc(-c3cnn4ncccc34)n2)C1", "read-out": "binding", "concentration": "1 µM", "remaining binding [%]": 60}
{"Structure (SMILES)": "CNCc1ccccc1-c1csc([C@H](C)Nc2nc(C)nc3cc(OC)c(OC)cc23)c1", "read-out": "cell-free assay", "technique": "competition with immobilised ligand", "concentration": "1 µM", "remaining binding [%]": 97}
{"Structure (SMILES)": "O=C(NCC1CCOCC1)c1n[nH]cc1NC(=O)c1c(F)cccc1F", "read-out": "binding", "technique": "competition with immobilised ligand", "concentration": "1 µM", "remaining binding [%]": 100}
{"Structure (SMILES)": "COc1ccc2c(O[C@@H]3C[C@H]4C(=O)N[C@]5(C(=O)O)CC5/C=C\\CCCCC[C@H](NC(=O)OC5CCCC5)C(=O)N4C3)cc(-c3csc(NC(=O)C(C)C)n3)nc2c1C (stereo partly drawn)", "read-out": "cell-free assay", "technique": "competition with immobilised ligand", "concentration": "1 µM", "remaining binding [%]": 93}
{"Structure (SMILES)": "CN(C)c1nccc(-c2cnn3ncccc23)n1", "read-out": "binding", "concentration": "1 µM", "remaining binding [%]": 73}
{"Structure (SMILES)": "COCCOc1nc(-c2ccc(Cl)nc2)nc2c1CN(C(=O)c1ncn3ccccc13)CC2", "read-out": "cell-free assay", "technique": "competition with immobilised ligand", "concentration": "0.1 µM", "remaining binding [%]": 94}
{"Structure (SMILES)": "CN(CCCC(F)(F)F)c1nccc(-c2cnn3ncccc23)n1", "read-out": "binding", "concentration": "1 µM", "remaining binding [%]": 73}
